From the RNAGym collection of RNA variant scans (doi:10.1126/science.aae0568)
This sample holds only a part of the variants without activity.

B1: tRNA (parent)
chain: GUUCCGUUGGCGUAAUGGUAACGCGUCUCCCUCCUAAGGAGAAGACUGCGGGUUCGAGUCCCGUACGGAACG

Variants of: B1
Assay: yeast fitness relative to wild type (ratio to wild type); higher = fitter; tRNA-Arg(CCU), competitive growth, 37 C, YPD
Procedure, shortened: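 Amplicons of the tRNA-Arg(CCU) gene were sequenced, 100-nucleotide paired-end, from the start population and from each end population of a pooled yeast competition. The competition, in six parallel replicates, lasted 24 hours in YPD at 37°C. Fitness relative to wild type was calculated from changes in genotype frequencies. Genotypes had to have ≥ 100 starting reads, and estimates < 0.5 were set to 0.5.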

Going from C29A U35C A45U C60G G63C to U3A A42U, the yeast fitness rises from 0.538 to 0.846.

U2G C11U A40G G50C and U3A C4U G25C G63C cannot be ordered by yeast fitness: no more than 0.5 for the first, no more than 0.5 for the second.

Going from C24U A37U A43U to G48A C55U G63A, the yeast fitness rises from 0.646 to 0.706.

C5U C31G G41A G52C C60U C62G C66G and U7C C11U G39C A45U C61U cannot be ordered by yeast fitness: no more than 0.5 for the first, no more than 0.5 for the second.

First: C22U A57C
Second: G6C G12A C49U G58C
The yeast fitness of the first is lower: 0.661 for the first, 0.776 for the second.

First: U13A U47C A69U
Second: A37C A57C
The yeast fitness of the first is higher: 0.743 for the first, 0.543 for the second.

Going from U26A U54A C55U to C11U G68A, the yeast fitness rises from no more than 0.5 to 0.878.

Going from C4G G17C U59C to G10A U47G A65C, the yeast fitness falls from 0.746 to no more than 0.5.

Compared with G10C C29G A37G, C4U C11A A14C U28A C31U A37U G39A A42G is higher in yeast fitness: no more than 0.5 for the first, 0.645 for the second.

Compared with U16C C61U, C4U C66U is higher in yeast fitness: 0.93 for the first, 0.978 for the second.

Compared with U26G C27U, C4G U32A C34G G41C G68A is lower in yeast fitness: 0.801 for the first, no more than 0.5 for the second.

Going from C31U C55U C61A G67A to C4G C31U A37G, the yeast fitness rises from no more than 0.5 to 0.653.

First: C11A C62G
Second: A36U G39A A45G G63U
The yeast fitness of the first is higher: 0.552 for the first, 0.535 for the second.

G6C C11A G23U G48C and U28A C31U C66A cannot be ordered by yeast fitness: no more than 0.5 for the first, no more than 0.5 for the second.

A14G C27G C62U and C24A C30U C55U cannot be ordered by yeast fitness: no more than 0.5 for the first, no more than 0.5 for the second.

First: U3A C49A
Second: G10A A42G A70C
The yeast fitness of the first is higher: 0.609 for the first, no more than 0.5 for the second.

Compared with U7A C33A A45C, G12A C22U A57U is lower in yeast fitness: 0.54 for the first, no more than 0.5 for the second.

Going from G9C G68C to G25A A40U U54C, the yeast fitness falls from 0.777 to 0.565.

Compared with U8C A65C, G6C G10C C22G C30U C34U A36U is lower in yeast fitness: 0.964 for the first, 0.517 for the second.

Compared with A20U C34G G38C, C5U C11U A57U is higher in yeast fitness: no more than 0.5 for the first, 0.544 for the second.

First: U2A G9C A14C C34U C60G
Second: A14G U47C A69C
The yeast fitness of the first is lower: 0.551 for the first, 0.706 for the second.

First: A21C C27G U28A C29U C34U C62U G63C
Second: U2C C27U C46U G48A
The yeast fitness of the first is lower: no more than 0.5 for the first, 0.636 for the second.

C22G G58C C66A and A20C C34U C60A C66U A70U cannot be ordered by yeast fitness: no more than 0.5 for the first, no more than 0.5 for the second.

Going from G12A A45U to G9U U16G C66A, the yeast fitness falls from 1.03 to no more than 0.5.

C4A G39C C66U and C4U U47A U54C C61A cannot be ordered by yeast fitness: no more than 0.5 for the first, no more than 0.5 for the second.

First: A15U C22G C27U A36C G39C G48C G63U A70U
Second: C55U G68A
The yeast fitness of the first is lower: no more than 0.5 for the first, 0.765 for the second.

Going from A21G G41A C60U to U47A C61A, the yeast fitness rises from 0.574 to 0.769.

Going from U8C C11G C46U to U3G C5U A65U, the yeast fitness rises from no more than 0.5 to 0.651.

A15U G23A C24G C29U C61A A69G and A14G A40U C46G G50C A57U cannot be ordered by yeast fitness: no more than 0.5 for the first, no more than 0.5 for the second.

Compared with G10A U13A A14C A40C C62G, G10C A21C C30G U32C C60U G67C is higher in yeast fitness: no more than 0.5 for the first, 0.54 for the second.

Compared with G50C U53C, U8A A14G C24G A45C is higher in yeast fitness: 0.614 for the first, 0.632 for the second.

A15G G17A A21C and G9C A14U C24G U35G G50C cannot be ordered by yeast fitness: no more than 0.5 for the first, no more than 0.5 for the second.

G17A C22A A45C G67C and U54G G67C cannot be ordered by yeast fitness: no more than 0.5 for the first, no more than 0.5 for the second.

C11A C22G C29G U53A C55G and C4U G10A C22U G44C cannot be ordered by yeast fitness: no more than 0.5 for the first, no more than 0.5 for the second.

Compared with C5U A43U G44A C46A, U13A A45G A65C is higher in yeast fitness: no more than 0.5 for the first, 0.656 for the second.

Going from U7A U16C to C4G G18A A45C, the yeast fitness falls from 0.751 to no more than 0.5.

Compared with U7G C29U U47G, C5U C22G A69C is higher in yeast fitness: no more than 0.5 for the first, 0.691 for the second.

Compared with A20U A45G G50A G52A, G39A G67C is higher in yeast fitness: 0.602 for the first, 0.825 for the second.

Compared with G6C C62G, C30A C49A C60U is lower in yeast fitness: 0.688 for the first, no more than 0.5 for the second.

Compared with G12A G56A, U7G A40C G67C is lower in yeast fitness: 0.975 for the first, no more than 0.5 for the second.

Going from A42G C49A to A21U U32C C49U A57C, the yeast fitness falls from 0.782 to 0.595.

First: U7C G12A A20C A21G C24A C27A A36C
Second: C5U G9A C22U
The yeast fitness of the first is lower: no more than 0.5 for the first, 0.593 for the second.

Going from U32G G39C G52C C61U to A14C C30U A37C C62A, the yeast fitness rises from no more than 0.5 to 0.693.

C5G C61A C62U A65U A69C and G10C A37U G52A C66U cannot be ordered by yeast fitness: no more than 0.5 for the first, no more than 0.5 for the second.

Going from A15U C29A C34U C55A to C24U C55U U59A, the yeast fitness rises from 0.519 to 0.535.

U8C C11A C66G and G6C C24U A65C cannot be ordered by yeast fitness: no more than 0.5 for the first, no more than 0.5 for the second.

Going from G51A U64C G67C A69G to C4U C30A G50C G56A C62U G67U, the yeast fitness falls from 0.854 to no more than 0.5.

Compared with G23C G63C, A14C G17C is higher in yeast fitness: 0.594 for the first, 0.622 for the second.

C5A C11G C30G A36U C60A and C4G U13A U53A A65G cannot be ordered by yeast fitness: no more than 0.5 for the first, no more than 0.5 for the second.

First: U26G A37C
Second: A21C C34A
The yeast fitness of the first is higher: 0.652 for the first, 0.605 for the second.

U2C A37G G39A and G25C G41C G48C cannot be ordered by yeast fitness: no more than 0.5 for the first, no more than 0.5 for the second.

First: G48A U53C C60A C61U
Second: A57U A65U
The yeast fitness of the first is lower: no more than 0.5 for the first, 0.618 for the second.

G10C A14C C60A and G12C A14G G25A G41C G67A cannot be ordered by yeast fitness: no more than 0.5 for the first, no more than 0.5 for the second.

G25C C29U C34G and C27A C31U A36U A45C cannot be ordered by yeast fitness: no more than 0.5 for the first, no more than 0.5 for the second.

First: U16C U47C
Second: A15G C49G C66G G67C
The yeast fitness of the first is higher: 0.899 for the first, no more than 0.5 for the second.

G9C U32A C55U A57U and U28A A43U A65U cannot be ordered by yeast fitness: no more than 0.5 for the first, no more than 0.5 for the second.

Compared with A20U U28C A40U C62G, U2A A20G C29U C33A C55A C60G is lower in yeast fitness: 0.533 for the first, no more than 0.5 for the second.

Going from C11U G50C C61U to C5G U7C C34A, the yeast fitness falls from 0.581 to no more than 0.5.

Going from U8C G67A to A15U C22G C31U U32C A57C U64A G68A, the yeast fitness falls from 0.85 to no more than 0.5.

First: G10A G17A C30G U35A G50A
Second: C5U A45U C62G A65G
The yeast fitness of the first is lower: 0.626 for the first, 0.698 for the second.

First: U13A A40G U47G G63C
Second: A37U G41C
The yeast fitness of the first is lower: 0.535 for the first, 0.68 for the second.

U16C C31U C33U G63C and U2G U28G G51C U64A C66U A69C cannot be ordered by yeast fitness: no more than 0.5 for the first, no more than 0.5 for the second.

Compared with C11G U19A C34G C49G, U2C U19A is higher in yeast fitness: no more than 0.5 for the first, 0.845 for the second.

First: U2G G25C U28G A42C C61U
Second: C34A A40C U54C C66U
The yeast fitness of the first is lower: no more than 0.5 for the first, 0.623 for the second.

Going from C11U U28C A45U to G9A A14U C29G C34A U54A, the yeast fitness falls from 0.742 to no more than 0.5.

Compared with G6A C11U C49G C62U, U35G A65U is higher in yeast fitness: no more than 0.5 for the first, 0.606 for the second.

First: C22U C34G A36U A65C
Second: C30G G51C A65G
The yeast fitness of the first is higher: 0.573 for the first, no more than 0.5 for the second.

Compared with C24A C30U A45G, G17C C66U is higher in yeast fitness: no more than 0.5 for the first, 0.705 for the second.

Going from C4A C30A A40G to U7A G44C, the yeast fitness falls from 0.74 to 0.718.

Compared with A15C A45G, A15G C62G C66G is lower in yeast fitness: 0.583 for the first, no more than 0.5 for the second.

G6A A42G C61G C66A and A21U A57C G58A A70C cannot be ordered by yeast fitness: no more than 0.5 for the first, no more than 0.5 for the second.

First: G50C A57C C61U
Second: G6A C22U A40G A43U C46G C49G C62U
The yeast fitness of the first is higher: 0.613 for the first, no more than 0.5 for the second.

First: C22G A45C
Second: A15U C31A C60G
The yeast fitness of the first is higher: 0.583 for the first, no more than 0.5 for the second.

U8A C27A G39C G51C and A14U G25A C62A G63A A70G cannot be ordered by yeast fitness: no more than 0.5 for the first, no more than 0.5 for the second.

Going from C27G A65U to C60A A69C, the yeast fitness rises from 0.713 to 0.752.

Going from G48C G56A to A15U G25A C27A C33U, the yeast fitness falls from 0.905 to 0.512.

Going from C11G A14C C24G A36C G68A to U2C G51A, the yeast fitness rises from 0.584 to 0.822.

Compared with U13A G17A U32A, U59A A65G is higher in yeast fitness: no more than 0.5 for the first, 1.11 for the second.

C4U C33G A70G and C27G A42U C55U cannot be ordered by yeast fitness: no more than 0.5 for the first, no more than 0.5 for the second.

A14G A40U C55A G68U and G6A A20C A40C A42U G56A C66G cannot be ordered by yeast fitness: no more than 0.5 for the first, no more than 0.5 for the second.

Compared with C24U U59A, G9C A21G A69U is lower in yeast fitness: 0.875 for the first, 0.512 for the second.

First: C27U U64C
Second: U8A A14C C24U U35A G63A
The yeast fitness of the first is higher: 0.969 for the first, 0.803 for the second.

Going from A20G C33U to C5G C33A U64A, the yeast fitness falls from 0.798 to no more than 0.5.

For A20C A36G G48A G50C, the yeast fitness was no more than 0.5.
